According to the RNAGym collection of RNA variant scans (doi:10.1126/science.aae0568):
Variants at the floor of the assay were thinned out.

B1: tRNA (parent)
chain: GUUCCGUUGGCGUAAUGGUAACGCGUCUCCCUCCUAAGGAGAAGACUGCGGGUUCGAGUCCCGUACGGAACG

Variants of: B1
Assay: yeast fitness relative to wild type (ratio to wild type); higher = fitter; tRNA-Arg(CCU), competitive growth, 37 C, YPD
Summary of the method: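 Amplicons of the tRNA-Arg(CCU) gene were sequenced, 100-nucleotide paired-end, from the start population and from each end population of a pooled yeast competition. The competition, in six parallel replicates, lasted 24 hours in YPD at 37°C. Fitness relative to wild type was calculated from changes in genotype frequencies. Genotypes had to have ≥ 100 starting reads, and estimates < 0.5 were set to 0.5.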
With G6A G12A A20G C22G U26A G48C A65U the yeast fitness was ≤ 0.5. In the case of G6A C55U, the yeast fitness is reported as 0.677. For G6C A15G G58C G68A, the yeast fitness was ≤ 0.5. With G6C U19G G48C the yeast fitness was ≤ 0.5. In the case of U7A A43G, the yeast fitness is reported as 0.679. With G6C C11U A20C the yeast fitness was ≤ 0.5. For G6C U7G U19A C27G U53A, the yeast fitness was 0.612. Work on G6A G17A G38C yielded a yeast fitness of 0.708. With G6A A45G A70U the yeast fitness was 0.775. Work on G6A C60A yielded a yeast fitness of 0.515. For G6A G18C C22G A65C, the yeast fitness was ≤ 0.5. With G6C G41C C62U the yeast fitness was ≤ 0.5. For G6C A14U C66U A69C, the yeast fitness was ≤ 0.5. G6C C62A showed a yeast fitness of 0.798. Variant G6A C29A has a yeast fitness of 0.647. G6C A42G A70U showed a yeast fitness of 0.548. In the case of G6C C24G C34U U53C C55G C62A A70U, the yeast fitness is reported as ≤ 0.5. G6C C11U A15G A21U C30G G44A G52A showed a yeast fitness of 0.791. With U7A A20G G23C C29G G51A G56U the yeast fitness was ≤ 0.5. In the case of G6A C22G A40C G41C G68C, the yeast fitness is reported as ≤ 0.5. Variant G6C A36C U64A has a yeast fitness of 0.539. In the case of G6C A15U G23C C31G A37G G56C, the yeast fitness is reported as ≤ 0.5. G6A G48C showed a yeast fitness of 0.884. With G6A G44A C46A G52A C66U the yeast fitness was 0.526. G6A A21U U26G A70C showed a yeast fitness of 0.569. In the case of G6C G52A, the yeast fitness is reported as 0.683. In the case of G6C G52C, the yeast fitness is reported as 0.653. G6C U47C C61U gave a yeast fitness of 0.533. For G6A A21G C33G A57U C62U, the yeast fitness was ≤ 0.5. Variant G6C U8A has a yeast fitness of 0.674. With G6A G23C C49G U53G A57G C61U the yeast fitness was ≤ 0.5. In the case of G6A C24U C49U C61G C66U A69U, the yeast fitness is reported as ≤ 0.5. Variant G6A G48C G58A has a yeast fitness of 0.57. Work on G6A G39U yielded a yeast fitness of 0.79. In the case of G6A C22G C24U U47A A70C, the yeast fitness is reported as ≤ 0.5. In the case of G6A C11G A21G C27G C29U U35G A70C, the yeast fitness is reported as ≤ 0.5. With G6C C22A U28A U53G the yeast fitness was ≤ 0.5. In the case of G6C G23C C24A G52A C55U, the yeast fitness is reported as ≤ 0.5. In the case of G6A C22A C29U, the yeast fitness is reported as ≤ 0.5. In the case of G6A G25C G48C, the yeast fitness is reported as 0.654. Work on G6C A20C C66G yielded a yeast fitness of 0.957. In the case of G6C C11G A15G G68C, the yeast fitness is reported as 0.503. U7A C11U A65U gave a yeast fitness of 0.682. G6C C11A C22U showed a yeast fitness of 0.573. With G6A C27U the yeast fitness was 0.785. In the case of G6A C11G C22G C49A G51A, the yeast fitness is reported as ≤ 0.5. Work on G6C U13G yielded a yeast fitness of 0.56. In the case of U7A C11U A36U, the yeast fitness is reported as ≤ 0.5. With U7A A14U A36U G50C U54A G56A C61A the yeast fitness was ≤ 0.5. For U7A A42U A45G, the yeast fitness was ≤ 0.5. With G6A C24U C31A A43C G58C U64G the yeast fitness was ≤ 0.5. In the case of G6C A20G G52A, the yeast fitness is reported as ≤ 0.5. With G6A A36C A37G G52A the yeast fitness was ≤ 0.5. With G6C C61G G68A the yeast fitness was ≤ 0.5. In the case of G6U A70C, the yeast fitness is reported as 0.813. In the case of G6C A20U A21G A37U C60G C62G, the yeast fitness is reported as ≤ 0.5. In the case of G6A U13G C55A, the yeast fitness is reported as ≤ 0.5. In the case of G6A C11A A14C U19C U32A A42C U54C C61U G68C, the yeast fitness is reported as ≤ 0.5. With G6A G9C C11G C34U U59A A69C the yeast fitness was ≤ 0.5. For U7A A36G A40G G56C C62A, the yeast fitness was ≤ 0.5. For G6C G17A A36U C46A C66A, the yeast fitness was 0.512. With U7A A40C C60A the yeast fitness was 0.543. With G6C U26C A43C A57G C66U the yeast fitness was ≤ 0.5. Work on G6A A43G A65U yielded a yeast fitness of 0.604. With U7A A14G C31U G39C A40C A45U G68C the yeast fitness was 0.555. For G6A C27G A57C C66G, the yeast fitness was ≤ 0.5. For G6C G39C G52A U53A, the yeast fitness was ≤ 0.5. For G6A C29A C55U, the yeast fitness was 0.514. With G6A C34A A40U U64A the yeast fitness was ≤ 0.5. Variant G6A C31G A40U has a yeast fitness of 0.688. In the case of G6A A20U G52C, the yeast fitness is reported as ≤ 0.5. For G6A C11A A43G G58A A65C C66U, the yeast fitness was ≤ 0.5. For G6A G9C C24U C30G C31A A43G A65C, the yeast fitness was ≤ 0.5. G6A C29G U32C showed a yeast fitness of 0.548. With G6A U28G C34U the yeast fitness was ≤ 0.5. With U7A A36C G51C G63A the yeast fitness was ≤ 0.5. In the case of G6C C11U C27G G41C C61A, the yeast fitness is reported as ≤ 0.5. Work on G6C A42U yielded a yeast fitness of 0.739. With G6C A37C C62A A69C the yeast fitness was ≤ 0.5. With G6C C29G U35C A57G the yeast fitness was ≤ 0.5. For G6A G18C C49U C61G, the yeast fitness was ≤ 0.5. In the case of G6A A36C, the yeast fitness is reported as 0.53. In the case of G6A C22G A45C G52C A57U A69C, the yeast fitness is reported as ≤ 0.5. G6A G18A C22U showed a yeast fitness of 0.6. Variant G6A A45C G58A has a yeast fitness of 0.519. In the case of U7A A37G A43G U53A G58C C66G, the yeast fitness is reported as ≤ 0.5. For G6A C11A U26A G52A, the yeast fitness was ≤ 0.5. Work on G6C A15C A21C C34U A37U yielded a yeast fitness of 0.502. In the case of G6C G39C G51A, the yeast fitness is reported as 0.741. Variant G6C A40G C60U C61U has a yeast fitness of 0.513. With G6C U7A U64G the yeast fitness was ≤ 0.5. In the case of G6C G17C C34U C46A U64A, the yeast fitness is reported as 0.597. Variant G6C C22G has a yeast fitness of 0.761. For G6A G25A A45U C62A, the yeast fitness was ≤ 0.5. With G6A C61A C62U A65U A69C the yeast fitness was ≤ 0.5. For G6C A37G C60U A65G, the yeast fitness was ≤ 0.5. With G6A C24U C31A A43C U53C the yeast fitness was ≤ 0.5. With U7A A42G G52C G56A the yeast fitness was ≤ 0.5. In the case of G6C C34U A43G G48A A57G, the yeast fitness is reported as ≤ 0.5. In the case of G6C U7A C29A G51C, the yeast fitness is reported as ≤ 0.5. In the case of G6A C24U C49A, the yeast fitness is reported as ≤ 0.5. In the case of G6A A36U A45U, the yeast fitness is reported as ≤ 0.5. Work on G6A A20G C30G U35A G50A A65C yielded a yeast fitness of 0.517. With G6C A42C A43U the yeast fitness was ≤ 0.5. In the case of G6C A20G A42C A45C, the yeast fitness is reported as ≤ 0.5. In the case of G6C A20U C30G C66U, the yeast fitness is reported as ≤ 0.5. For G6C A42C C49U C66A, the yeast fitness was ≤ 0.5. With G6C A14C C29U C34G C46U C49U C66A G68C the yeast fitness was ≤ 0.5. Work on G6A C34U yielded a yeast fitness of 0.65. For G6A C27A A36G A70U, the yeast fitness was ≤ 0.5. In the case of G6C A15G C22A C29G A37C G50C C66U, the yeast fitness is reported as ≤ 0.5. In the case of G6C C11G A15C G25C C27G C30G G38C A70G, the yeast fitness is reported as ≤ 0.5. Work on G6A U16G yielded a yeast fitness of 0.85. Variant G6A G23C C60A has a yeast fitness of 0.573. For G6A C11A U53C, the yeast fitness was ≤ 0.5. With G6A C49A G63A the yeast fitness was ≤ 0.5. G6A A69U gave a yeast fitness of 0.916. In the case of G6A C11A C49G, the yeast fitness is reported as ≤ 0.5. Work on G6C C33G C34U U64A yielded a yeast fitness of 0.684. In the case of G6C G12A C24G G58C, the yeast fitness is reported as ≤ 0.5. For G6A C22G A57C C66A, the yeast fitness was ≤ 0.5. For G6A G39C G63A, the yeast fitness was ≤ 0.5. G6C A65U showed a yeast fitness of 0.917. In the case of G6A U16C G67C, the yeast fitness is reported as ≤ 0.5. With G6A U13G A42C the yeast fitness was 0.711. With G6A U13G G50C the yeast fitness was 0.538. Variant G6A C11A U19A has a yeast fitness of 0.53. With G6C A15C C31G C33G C55U C61U the yeast fitness was ≤ 0.5. In the case of G6A A21C U47A G68A, the yeast fitness is reported as ≤ 0.5. For G6C C11A A43U G48C, the yeast fitness was ≤ 0.5. G6A A45G G67U showed a yeast fitness of 0.687. With G6C A37G C60G A65U the yeast fitness was ≤ 0.5. In the case of G6A C24U C46U, the yeast fitness is reported as 0.764. With G6A G17C C31A A36U G56A the yeast fitness was 0.632. In the case of G6A C34A A40U U59G, the yeast fitness is reported as ≤ 0.5. With G6A U7G C24A U26C the yeast fitness was ≤ 0.5. With G6A C30G G67C A69G the yeast fitness was ≤ 0.5. With G6C C61U A70G the yeast fitness was 0.554. In the case of G6A U8C A42C A45U A57G A70C, the yeast fitness is reported as ≤ 0.5. For G6A U59C G68A, the yeast fitness was 0.567. In the case of G6A U13G C27U, the yeast fitness is reported as 0.539. In the case of G6A G50A C60A G68U, the yeast fitness is reported as ≤ 0.5. G6A U16A G63A gave a yeast fitness of 0.569. With G6C G12A G51C C66U the yeast fitness was ≤ 0.5. For G6A A36U G41A C60G, the yeast fitness was ≤ 0.5. With G6C U16G A45U the yeast fitness was 0.584. Work on G6A C24U C66U yielded a yeast fitness of 0.647. With U7A A21C U32C G48C C60A the yeast fitness was ≤ 0.5. For U7A A15U U54C, the yeast fitness was ≤ 0.5. For G6C A40G, the yeast fitness was 0.767. With G6C C31G C33G U47C G51A C66U the yeast fitness was ≤ 0.5. In the case of G6A G52C A65U G67C, the yeast fitness is reported as ≤ 0.5. In the case of G6A C30G C55G, the yeast fitness is reported as ≤ 0.5. With G6A G9A C22U C30G the yeast fitness was ≤ 0.5. G6A G25A gave a yeast fitness of 0.859. For G6C A36C A40G G48A A65U C66U A69U, the yeast fitness was ≤ 0.5. With G6A G51A C62U the yeast fitness was 0.643. For U7A A15G G23A G51A C55A C66U, the yeast fitness was ≤ 0.5. With G6A U64G the yeast fitness was 0.795. For U7A A15U A36C A37U A43C C46U C49G G50A, the yeast fitness was ≤ 0.5. G6A C46G G51A showed a yeast fitness of 0.637. For G6C C22U C24G C27U C29A C30U C31G A70C, the yeast fitness was ≤ 0.5. With G6A C11G A21G C27G C29U U35G the yeast fitness was ≤ 0.5. For G6C C46G C62U C66U, the yeast fitness was 0.533. G6C A42C C49U C55U showed a yeast fitness of 0.578. For U7A A15G C34G, the yeast fitness was ≤ 0.5. In the case of U7A A14C A20G C27U A45U G67A, the yeast fitness is reported as ≤ 0.5.
